Laboratory results taken from ChEMBL document CHEMBL1649098 (ACS Med Chem Lett, 2011).
Calls of active or inactive are those of the source.

Assays:
[1] = biological target: T1, Fatty-acid amide hydrolase 1 (Homo sapiens) (UniProt O00519); assay: Irreversible inhibition of His-tagged human FAAH N-terminal transmembrane-deleted truncated form expressed in Escherichia coli assessed as ratio of Kinact to Ki by GDH-coupled FAAH assay
T1 sequence (whole entry): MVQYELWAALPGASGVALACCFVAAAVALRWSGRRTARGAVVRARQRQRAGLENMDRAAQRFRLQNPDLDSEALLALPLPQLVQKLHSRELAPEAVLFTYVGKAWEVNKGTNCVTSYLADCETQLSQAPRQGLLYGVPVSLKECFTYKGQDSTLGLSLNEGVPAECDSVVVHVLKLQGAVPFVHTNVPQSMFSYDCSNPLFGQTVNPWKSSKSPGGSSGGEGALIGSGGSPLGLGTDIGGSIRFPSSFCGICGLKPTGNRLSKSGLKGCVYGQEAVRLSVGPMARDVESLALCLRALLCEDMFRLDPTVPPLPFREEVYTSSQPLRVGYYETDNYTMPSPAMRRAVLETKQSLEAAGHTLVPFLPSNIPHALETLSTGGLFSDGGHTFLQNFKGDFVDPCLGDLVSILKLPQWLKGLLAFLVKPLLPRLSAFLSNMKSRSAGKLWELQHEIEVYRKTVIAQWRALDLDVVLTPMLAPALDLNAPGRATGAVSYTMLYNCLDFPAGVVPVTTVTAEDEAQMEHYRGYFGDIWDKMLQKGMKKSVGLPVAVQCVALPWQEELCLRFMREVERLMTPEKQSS
Procedure, shortened: (§1)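 Irreversible potency was measured as the second-order rate constant kinact/Ki in an enzyme-coupled FAAH assay (human or rat enzyme). Values are the average of at least two independent determinations ±SD.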

[2] = biological target: T2, Fatty-acid amide hydrolase 1 (Rattus norvegicus) (UniProt P97612); assay: Irreversible inhibition of His-tagged rat FAAH N-terminal transmembrane-deleted truncated form expressed in Escherichia coli assessed as ratio of Kinact to Ki by GDH-coupled FAAH assay; procedure, shortened: as §1
T2 sequence (whole entry): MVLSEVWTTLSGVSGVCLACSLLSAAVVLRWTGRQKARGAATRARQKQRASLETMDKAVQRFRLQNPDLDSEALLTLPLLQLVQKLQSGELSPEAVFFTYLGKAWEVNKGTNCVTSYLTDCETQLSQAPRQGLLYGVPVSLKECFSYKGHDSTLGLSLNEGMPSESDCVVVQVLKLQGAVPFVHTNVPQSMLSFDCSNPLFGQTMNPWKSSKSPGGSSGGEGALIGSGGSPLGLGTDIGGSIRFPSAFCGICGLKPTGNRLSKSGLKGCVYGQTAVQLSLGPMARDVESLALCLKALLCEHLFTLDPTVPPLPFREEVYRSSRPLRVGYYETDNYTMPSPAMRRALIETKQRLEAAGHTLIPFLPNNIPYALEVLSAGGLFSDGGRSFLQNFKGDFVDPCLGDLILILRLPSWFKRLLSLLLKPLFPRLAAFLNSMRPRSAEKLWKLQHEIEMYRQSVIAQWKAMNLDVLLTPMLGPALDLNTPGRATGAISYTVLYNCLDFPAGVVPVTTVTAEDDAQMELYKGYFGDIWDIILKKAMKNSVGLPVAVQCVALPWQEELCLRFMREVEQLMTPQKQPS

Cytochrome P450 3A4 [3] = biological target: T3, Cytochrome P450 3A4 (Homo sapiens, UniProt P08684); assay: Inhibition of CYP3A4 uisng testosterone substrate; format: ADME
Procedure, shortened: (§2)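 CYP inhibition was tested in human liver microsomes with relevant probe substrates.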

Cytochrome P450 3A4 [4] = biological target: T3, Cytochrome P450 3A4; assay: Inhibition of CYP3A4 uisng midazolam substrate; format: ADME; procedure, shortened: as §2
Cytochrome P450 2D6 = Cytochrome P450 2D6 (Homo sapiens, UniProt P10635); assay: Inhibition of CYP2D6; format: ADME; procedure, shortened: as §2
[5] = biological target: T1, Fatty-acid amide hydrolase 1 (Homo sapiens); settings: 100 uM
Mus musculus = organism: Mus musculus; assay: Inhibition of fluorophosphonate-reactive 55/65 kDa serine proteases in mouse liver soluble proteomes at 100 uM by competitive activity based protein profiling
Procedure, shortened: (§3)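 Competitive activity-based protein profiling of human or mouse liver soluble proteome. Proteome was treated with inhibitor at 10 or 100 μM, or DMSO, then labelled with FP-rhodamine. Serine hydrolases were resolved on gel and read by fluorescent gel imaging. Bands with reduced labelling intensity in the presence of inhibitor were scored as targets.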

[6] = biological target: T4, Fatty-acid amide hydrolase 1 (Mus musculus) (UniProt O08914); assay: Inhibition of FAAH in mouse brain membrane proteomes at 100 uM by competitive activity based protein profiling; format: cell membranes
T4 sequence (whole entry): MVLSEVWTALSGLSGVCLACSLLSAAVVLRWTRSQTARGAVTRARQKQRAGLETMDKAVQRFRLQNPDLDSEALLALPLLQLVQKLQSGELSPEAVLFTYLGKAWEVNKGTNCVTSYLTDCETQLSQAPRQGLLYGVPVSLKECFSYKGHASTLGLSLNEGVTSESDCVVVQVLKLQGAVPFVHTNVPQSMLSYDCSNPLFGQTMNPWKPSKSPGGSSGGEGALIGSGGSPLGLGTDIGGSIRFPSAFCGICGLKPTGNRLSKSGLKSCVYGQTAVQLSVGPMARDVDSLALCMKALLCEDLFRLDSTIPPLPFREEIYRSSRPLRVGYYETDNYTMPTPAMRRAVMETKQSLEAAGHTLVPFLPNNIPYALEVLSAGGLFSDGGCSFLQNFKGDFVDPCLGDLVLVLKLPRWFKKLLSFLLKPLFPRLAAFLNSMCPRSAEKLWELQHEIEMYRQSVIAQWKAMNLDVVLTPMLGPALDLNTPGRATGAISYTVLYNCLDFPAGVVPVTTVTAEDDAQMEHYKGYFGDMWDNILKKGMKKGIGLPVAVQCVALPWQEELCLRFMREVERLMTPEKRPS
Procedure, shortened: (§4)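 Competitive activity-based protein profiling used human and mouse brain membrane and soluble liver proteomes. Each was treated with compound at 10 or 100 μM or with DMSO, then labelled with FP-rhodamine. Serine hydrolases were resolved on fluorescent gels. Enzymes with reduced labelling intensity in the presence of inhibitor were scored as targets.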

Homo sapiens = organism: Homo sapiens; assay: Inhibition of fluorophosphonate-reactive 55/65 kDa serine proteases in human liver soluble proteomes at 100 uM by competitive activity based protein profiling; procedure, shortened: as §3
[7] = biological target: T1, Fatty-acid amide hydrolase 1 (Homo sapiens); settings: 10 uM
[8] = biological target: T4, Fatty-acid amide hydrolase 1 (Mus musculus); assay: Inhibition of FAAH in mouse brain membrane proteomes at 10 uM by competitive activity based protein profiling; format: cell membranes; procedure, shortened: as §4
Rattus norvegicus [9] = assay: Antihyperalgesic activity in orally dosed Sprague-Dawley rat model of complete Freund's adjuvant-induced inflammatory pain model assessed as reduction in mechanical allodynia measured 4 hrs post dose; format: functional
Procedure, shortened: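 CFA was injected subcutaneously into the plantar surface of the rat hind paw. Oral dosing at 0.1-10 mg/kg began 5 days post-injection, once mechanical paw withdrawal threshold had fallen. Mechanical allodynia was read as paw withdrawal threshold 4 h after dosing. n=8 rats per group; significance versus vehicle-treated groups at p<0.05.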

Rattus norvegicus [10] = organism: Rattus norvegicus; settings: Sprague-Dawley, 10 mg/kg

T3 sequence (P08684 whole entry): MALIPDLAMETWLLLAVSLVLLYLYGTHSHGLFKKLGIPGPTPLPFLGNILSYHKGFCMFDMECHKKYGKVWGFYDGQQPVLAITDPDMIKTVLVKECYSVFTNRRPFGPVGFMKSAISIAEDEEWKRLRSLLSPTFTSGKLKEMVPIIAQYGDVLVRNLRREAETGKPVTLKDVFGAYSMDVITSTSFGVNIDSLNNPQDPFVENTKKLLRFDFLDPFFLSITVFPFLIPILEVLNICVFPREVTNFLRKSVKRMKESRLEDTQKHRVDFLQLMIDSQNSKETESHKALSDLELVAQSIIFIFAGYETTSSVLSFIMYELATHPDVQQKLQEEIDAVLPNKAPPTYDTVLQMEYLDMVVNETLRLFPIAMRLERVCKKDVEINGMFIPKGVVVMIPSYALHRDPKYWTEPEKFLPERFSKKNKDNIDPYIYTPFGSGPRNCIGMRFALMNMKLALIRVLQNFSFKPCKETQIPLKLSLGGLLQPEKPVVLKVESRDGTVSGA
Sequence of Cytochrome P450 2D6 (P10635 whole entry): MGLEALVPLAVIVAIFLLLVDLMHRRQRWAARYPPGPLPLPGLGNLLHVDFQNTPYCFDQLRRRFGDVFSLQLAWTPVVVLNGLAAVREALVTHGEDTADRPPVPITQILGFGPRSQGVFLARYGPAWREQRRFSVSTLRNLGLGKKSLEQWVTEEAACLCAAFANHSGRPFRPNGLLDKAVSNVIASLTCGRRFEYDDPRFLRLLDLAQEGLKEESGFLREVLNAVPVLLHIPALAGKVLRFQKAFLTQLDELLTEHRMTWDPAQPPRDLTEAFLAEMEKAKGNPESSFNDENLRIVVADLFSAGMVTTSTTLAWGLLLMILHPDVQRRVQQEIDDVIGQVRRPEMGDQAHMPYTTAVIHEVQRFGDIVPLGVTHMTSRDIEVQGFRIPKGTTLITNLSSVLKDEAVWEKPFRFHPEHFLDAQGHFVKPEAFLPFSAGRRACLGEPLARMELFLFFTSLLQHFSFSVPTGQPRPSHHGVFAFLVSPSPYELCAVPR

| SMILES | Ratio [1] [M⁻¹ s⁻¹] | Ratio [2] [M⁻¹ s⁻¹] | also measured |
| --- | --- | --- | --- |
| Cc1noc(NC(=O)N2CCC(=Cc3cccc(Oc4ccc(C(F)(F)F)cn4)c3)CC2)c1C | 7990 | 54400 | – |
| O=C(Nc1cccnn1)N1CCC(=Cc2cccc(Oc3ccc(C4CC4)cn3)c2)CC1 | 28800 | 46300 | – |
| O=C(Nc1noc2ccccc12)N1CCC(=Cc2cccc(Oc3ccc(C(F)(F)F)cn3)c2)CC1 | 3930 | 30200 | – |
| O=C(Nc1cnccn1)N1CCC(=Cc2cccc(Oc3ccc(C(F)(F)F)cn3)c2)CC1 | 42600 | 23700 | IC50 (Cytochrome P450 3A4 [3]): 23.5 µM; IC50 (Cytochrome P450 3A4 [4]): 30 µM; IC50 (Cytochrome P450 2D6): 25.1 µM |
| O=C(Nc1ccccc1)N1CCC(=Cc2cccc(Oc3ccc(C(F)(F)F)cn3)c2)CC1 | 4800 | 584 | – |
| NC(=O)c1cccc(-c2cccc(OC(=O)NC3CCCCC3)c2)c1 | – | – | inhibition [5]: Active; inhibition (Mus musculus): Active; inhibition [6]: Active; inhibition (Homo sapiens): Active; inhibition [7]: Active; inhibition [8]: Active |
| O=C(Nc1cccnc1)N1CCC(Cc2cccc(Oc3ccc(C(F)(F)F)cn3)c2)CC1 | – | – | MED (Rattus norvegicus [9]): 3 mg/kg |
| O=C(Nc1cccnc1)N1CC/C(=C\c2cccc(Oc3ccc(C(F)(F)F)cn3)c2)C1 | 144 | – | – |
| O=C(Nc1ccccn1)N1CCC(=Cc2cccc(Oc3ccc(C(F)(F)F)cn3)c2)CC1 | 6090 | 563 | – |
| O=C(Nc1cccnc1)N1CCC(Cc2cccc(Oc3ccc(C(F)(F)F)cn3)c2)C1 (centres undefined) | 88 | – | – |
| O=C(Nc1cccnn1)N1CCC(=Cc2cccc(Oc3ccccc3)c2)CC1 | 1530 | 1900 | – |
| Cc1cccc(Oc2cccc(C=C3CCN(C(=O)Nc4cccnn4)CC3)c2)n1 | 1090 | 586 | – |
| Cc1ccnc(Oc2cccc(C=C3CCN(C(=O)Nc4cccnn4)CC3)c2)c1 | 1580 | – | – |
| COc1ccc2cc([C@H](C)C(=O)O)ccc2c1 | – | – | inhibition (Rattus norvegicus [10]): Active |
| O=C(Nc1cccnc1)N1CCC/C(=C\c2cccc(Oc3ccc(C(F)(F)F)cn3)c2)C1 | 1150 | 233 | – |
| Cc1cccnc1Oc1cccc(C=C2CCN(C(=O)Nc3cccnn3)CC2)c1 | 2200 | 256 | – |
| O=C(Nc1cccnc1)N1CCC(=Cc2cccc(Oc3ccc(C(F)(F)F)cn3)c2)CC1 | 21600 | 15100 | IC50 (Cytochrome P450 3A4 [3]): 0.8 µM; IC50 (Cytochrome P450 3A4 [4]): 4.3 µM; IC50 (Cytochrome P450 2D6): 1.4 µM |
| COc1ccc(NC(=O)N2CCC(=Cc3cccc(Oc4ccc(C(F)(F)F)cn4)c3)CC2)cn1 | 16000 | 11400 | – |
| Cc1ccc(Oc2cccc(C=C3CCN(C(=O)Nc4cccnn4)CC3)c2)nc1 | 21500 | 5530 | – |
| O=C(Nc1cccnn1)N1CCC(=Cc2cccc(Oc3ccc(C(F)(F)F)nc3)c2)CC1 | 26600 | 2020 | – |
| O=C(Nc1cccnc1)N1CC(=Cc2cccc(Oc3ccc(C(F)(F)F)cn3)c2)C1 | 298 | 173 | – |
| O=C(Nc1cccnc1)N1CC/C(=C/c2cccc(Oc3ccc(C(F)(F)F)cn3)c2)C1 | < 16 | – | – |
| Cc1ccc(NC(=O)N2CCC(=Cc3cccc(Oc4ccc(C(F)(F)F)cn4)c3)CC2)cn1 | 13100 | 5210 | IC50 (Cytochrome P450 3A4 [3]): 3 µM; IC50 (Cytochrome P450 3A4 [4]): 11.8 µM; IC50 (Cytochrome P450 2D6): 1.6 µM |
| O=C(Nc1cccnn1)N1CCC(=Cc2cccc(Oc3ccc(C(F)(F)F)cc3)c2)CC1 | 18900 | 22900 | – |
| CCOc1ccc(Oc2cccc(C=C3CCN(C(=O)Nc4cccnn4)CC3)c2)nc1 | 9230 | 11700 | – |
| O=C(Nc1cccnc1)N1CCC/C(=C/c2cccc(Oc3ccc(C(F)(F)F)cn3)c2)C1 | 35 | 22 | – |
